Measured values: ChEMBL document CHEMBL3352152, “Indolylmethylene benzo[h]thiazolo[2,3-b]quinazolinones: synthesis, characterization and evaluation of anticancer and antimicrobial activities” (Bioorg Med Chem Lett, 2014)

How the values were obtained:
Staphylococcus aureus = test: Antibacterial activity against Staphylococcus aureus MTCC 96 at 150 ug/ml after 24 hrs by agar well diffusion assay; format: functional; settings: MTCC 96, 24 h, read-out: IZ
In short: (§1)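 Agar well diffusion screen against the two Gram-positive strains (S. aureus, S. pyogenes) and the two Gram-negative strains (P. aeruginosa, K. pneumoniae). Streptomycin was the reference drug. Activity was read as zone of inhibition (mm).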

Aspergillus niger = test: Antifungal activity against Aspergillus niger MTCC 282 at 150 ug/ml after 48 hrs by agar well diffusion method; format: functional; settings: MTCC 282, 48 h, read-out: IZ
In short: (§2)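 Antifungal screen by agar well diffusion against C. albicans, C. glabrata, A. niger and A. parasiticus. Clotrimazole was the standard drug. Activity was recorded as zone of inhibition (ZOI, mm).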

Nakaseomyces glabratus = test: Antifungal activity against Candida glabrata MTCC3019 at 150 ug/ml after 48 hrs by agar well diffusion method; format: functional; settings: MTCC3019, 48 h, read-out: IZ; in short: as §2
Candida albicans = test: Antifungal activity against Candida albicans MTCC 183 at 150 ug/ml after 48 hrs by agar well diffusion method; format: functional; settings: MTCC 183, 48 h, read-out: IZ; in short: as §2
Aspergillus parasiticus = test: Antifungal activity against Aspergillus parasiticus MTCC 8850 at 150 ug/ml after 48 hrs by agar well diffusion method; format: functional; settings: MTCC 8850, 48 h, read-out: IZ; in short: as §2
HepG2 = test: Anticancer activity against human HepG2 cells assessed as cell viability after 48 hrs by MTT microcultured tetrazolium assay; format: functional, cell-based; settings: HepG2, 48 h
In short: (§3)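 MTT-microcultured tetrazolium viability read-out in MCF-7 and HepG2 cells exposed to test samples. Surviving fraction was plotted against drug concentration to give survival curves, and IC50 was taken from these curves.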

MCF7 = test: Anticancer activity against human MCF7 cells assessed as cell viability after 48 hrs by MTT microcultured tetrazolium assay; format: functional, cell-based; settings: MCF7, 48 h; in short: as §3
Pseudomonas aeruginosa = test: Antibacterial activity against Pseudomonas aeruginosa MTCC 4673 at 150 ug/ml after 24 hrs by agar well diffusion assay; format: functional; settings: MTCC 4673, 24 h, read-out: IZ; in short: as §1
Streptococcus pyogenes = test: Antibacterial activity against Streptococcus pyogenes MTCC 1926 at 150 ug/ml after 24 hrs by agar well diffusion assay; format: functional; settings: MTCC 1926, 24 h, read-out: IZ; in short: as §1
Klebsiella pneumoniae = test: Antibacterial activity against Klebsiella pneumoniae MTCC 109 at 150 ug/ml after 24 hrs by agar well diffusion assay; format: functional; settings: MTCC 109, 24 h, read-out: IZ; in short: as §1

IC50 (HepG2) [µM]	IC50 (MCF7) [µM]	Compound	zone of inhibition at 150 µg/mL (Staphylococcus aureus) [mm]	zone of inhibition at 150 µg/mL (Aspergillus niger) [mm]	zone of inhibition at 150 µg/mL (Nakaseomyces glabratus) [mm]	zone of inhibition at 150 µg/mL (Candida albicans) [mm]	zone of inhibition at 150 µg/mL (Aspergillus parasiticus) [mm]	zone of inhibition at 150 µg/mL (Pseudomonas aeruginosa) [mm]	zone of inhibition at 150 µg/mL (Streptococcus pyogenes) [mm]	zone of inhibition at 150 µg/mL (Klebsiella pneumoniae) [mm]
34.9	23.5	COc1ccc2c(c1)CCC1=C2N=c2s/c(=C\c3c[nH]c4ccccc34)c(=O)n2C1c1ccc(Cl)cc1 (stereo unspecified)	8	8	14	8	10	8	8	8
38.8	61.9	COc1ccc2c(c1)CCC1=C2N=c2s/c(=C\c3c(C)[nH]c4ccccc34)c(=O)n2C1c1ccc(Cl)cc1 (stereo unspecified)	8	8	8	8	12	8	8	8
11.6	2.59	COc1ccc2c(c1)CCC1=C2N=c2s/c(=C\c3c[nH]c4ccc(Br)cc34)c(=O)n2C1c1ccc(Cl)cc1 (stereo unspecified)	8	10	10	8	10	8	8	8
8.6	7.72	COc1ccc(C2C3=C(N=c4s/c(=C\c5c[nH]c6ccc(Br)cc56)c(=O)n42)c2ccc(OC)cc2CC3)cc1 (stereo unspecified)	8	8	12	8	10	8	8	8
69.8	166	Cc1[nH]c2ccccc2c1/C=c1\sc2n(c1=O)C(c1ccc(Cl)cc1)C1=C(N=2)c2ccccc2CC1 (stereo unspecified)	13	14	19	16	14	17	8	8
16.3	42.8	O=c1/c(=C/c2c[nH]c3ccccc23)sc2n1C(c1ccc(Cl)cc1)C1=C(N=2)c2ccccc2CC1 (stereo unspecified)	12	12	12	8	12	18	8	8
27.7	20.7	COc1ccc2[nH]cc(/C=c3\sc4n(c3=O)C(c3ccc(Cl)cc3)C3=C(N=4)c4ccccc4CC3)c2c1 (stereo unspecified)	14	18	16	15	18	14	8	8
13.7	18.9	O=c1/c(=C/c2c[nH]c3ccc(Br)cc23)sc2n1C(c1ccc(Cl)cc1)C1=C(N=2)c2ccccc2CC1 (stereo unspecified)	13	8	10	8	8	15	8	8
61.1	54.4	COc1ccc(C2C3=C(N=c4s/c(=C\c5c[nH]c6ccccc56)c(=O)n42)c2ccc(OC)cc2CC3)cc1 (stereo unspecified)	17	18	20	18	18	8	18	15
94.5	> 200	COc1ccc2c(c1)CCC1=C2N=c2s/c(=C\c3c(C)[nH]c4ccccc34)c(=O)n2C1c1cccc([N+](=O)[O-])c1 (stereo unspecified)	16	20	14	17	18	13	15	14
51.6	> 200	COc1ccc2c(c1)CCC1=C2N=c2s/c(=C\c3c[nH]c4ccc(C)cc34)c(=O)n2C1c1cccc([N+](=O)[O-])c1 (stereo unspecified)	17	8	12	8	8	8	17	17
> 200	> 200	COc1ccc2c(c1)CCC1=C2N=c2s/c(=C\c3c[nH]c4ccc(Br)cc34)c(=O)n2C1c1cccc([N+](=O)[O-])c1 (stereo unspecified)	19	10	8	8	10	8	16	17
70.3	> 200	COc1ccc2c(c1)CCC1=C2N=c2s/c(=C\c3c[nH]c4ccccc34)c(=O)n2C1c1cccc([N+](=O)[O-])c1 (stereo unspecified)	8	12	8	8	8	8	8	8
> 200	112	COc1ccc(C2C3=C(N=c4s/c(=C\c5c(C)[nH]c6ccccc56)c(=O)n42)c2ccc(OC)cc2CC3)cc1 (stereo unspecified)	8	8	8	8	10	8	8	8
57.5	30.6	COc1ccc(C2C3=C(N=c4s/c(=C\c5c[nH]c6ccc(OC)cc56)c(=O)n42)c2ccc(OC)cc2CC3)cc1 (stereo unspecified)	8	14	8	8	10	8	8	8
199	> 200	O=c1/c(=C/c2c[nH]c3ccccc23)sc2n1C(c1cccc([N+](=O)[O-])c1)C1=C(N=2)c2ccccc2CC1 (stereo unspecified)	8	12	10	8	12	8	8	8
22.1	8.96	COc1ccc2c(c1)CCC1=C2N=c2s/c(=C\c3c[nH]c4ccc(Br)cc34)c(=O)n2C1c1ccc(F)cc1 (stereo unspecified)	22	8	10	8	8	22	8	18
86.8	193	COc1ccc2c(c1)CCC1=C2N=c2s/c(=C\c3c[nH]c4ccc(OC)cc34)c(=O)n2C1c1ccc(F)cc1 (stereo unspecified)	8	10	10	8	10	8	8	15
73.8	82.4	COc1ccc2c(c1)CCC1=C2N=c2s/c(=C\c3c(C)[nH]c4ccccc34)c(=O)n2C1c1ccc(F)cc1 (stereo unspecified)	13	12	8	8	8	13	8	16
1.1	–	COc1cccc2c1C(=O)c1c(O)c3c(c(O)c1C2=O)C[C@@](O)(C(=O)CO)C[C@@H]3O[C@H]1C[C@H](N)[C@H](O)[C@H](C)O1 [DOXORUBICIN]	–	–	–	–	–	–	–	–
